Data reported in ChEMBL document CHEMBL2311525, “Design, synthesis, and pharmacological properties of new heteroarylpyridine/heteroarylpyrimidine derivatives as CB(2) cannabinoid receptor partial agonists” (J Med Chem, 2013).

Assays:
Cannabinoid receptor 2 [1] = molecular target: T1, Cannabinoid receptor 2 (Homo sapiens, UniProt P34972); test: Agonist activity at human CB2 receptor expressed in CHO cells assessed as forskolin-stimulated [3H]cyclic-AMP accumulation by scintillation counting analysis relative to WIN 55,212-2; format: functional, cell-based
T1 sequence (P34972 whole entry): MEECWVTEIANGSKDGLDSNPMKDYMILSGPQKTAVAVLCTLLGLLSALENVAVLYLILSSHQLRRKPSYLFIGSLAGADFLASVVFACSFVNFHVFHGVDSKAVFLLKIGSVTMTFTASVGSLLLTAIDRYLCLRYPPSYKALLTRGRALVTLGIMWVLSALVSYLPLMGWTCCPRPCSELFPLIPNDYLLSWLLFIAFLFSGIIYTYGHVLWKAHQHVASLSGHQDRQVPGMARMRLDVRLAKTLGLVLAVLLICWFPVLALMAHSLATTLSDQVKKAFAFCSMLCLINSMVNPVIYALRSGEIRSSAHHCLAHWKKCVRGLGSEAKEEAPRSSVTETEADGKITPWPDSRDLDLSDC
Outline: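 CHO cells stably expressing human CB2, 1 × 10^6 cells/assay, in buffered saline (10 mM MgCl2, 5 mM glucose, 5 mM HEPES, pH 7.4, 37 °C) with 0.5 mM Ro 20-1724. Preincubated 10 min at 37 °C, then tested with 1 μM forskolin. Stopped with cold 6% TCA and ether-extracted. cAMP read by [3H]cAMP competition binding to beef adrenal binding protein with charcoal separation.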

Cannabinoid receptor 2 [2] = molecular target: T1, Cannabinoid receptor 2; test: Agonist activity at human CB2 receptor expressed in CHO cells assessed as forskolin-stimulated [3H]cyclic-AMP accumulation by scintillation counting analysis; format: functional, cell-based
Cannabinoid receptor 2 [3] = molecular target: T1, Cannabinoid receptor 2; test: Displacement of [3H]CP-55,940 from human recombinant CB2 receptor expressed in CHO cell membranes at 1 to 10000 nM after 60 mins by scintillation counting analysis
Outline: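 Membranes from CHO cells expressing hCB2, spun at 100000g, in 50 mM Tris-HCl with 0.5% BSA, 5 mM MgCl2 and 1 mM EDTA, pH 7.4. Incubated with 0.5 nM [3H]CP-55,940 and compound at 1 nM–10 μM for 60 min at 30 °C. Filtered on GF/C and counted. Ki by Cheng–Prusoff, n = 4.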

Cannabinoid receptor 1 [4] = molecular target: T2, Cannabinoid receptor 1 (Homo sapiens, UniProt P21554); test: Displacement of [3H]CP-55,940 from human recombinant CB1 receptor expressed in CHO cell membranes at 1 to 10000 nM after 90 mins by scintillation counting analysis
T2 sequence (P21554 whole entry): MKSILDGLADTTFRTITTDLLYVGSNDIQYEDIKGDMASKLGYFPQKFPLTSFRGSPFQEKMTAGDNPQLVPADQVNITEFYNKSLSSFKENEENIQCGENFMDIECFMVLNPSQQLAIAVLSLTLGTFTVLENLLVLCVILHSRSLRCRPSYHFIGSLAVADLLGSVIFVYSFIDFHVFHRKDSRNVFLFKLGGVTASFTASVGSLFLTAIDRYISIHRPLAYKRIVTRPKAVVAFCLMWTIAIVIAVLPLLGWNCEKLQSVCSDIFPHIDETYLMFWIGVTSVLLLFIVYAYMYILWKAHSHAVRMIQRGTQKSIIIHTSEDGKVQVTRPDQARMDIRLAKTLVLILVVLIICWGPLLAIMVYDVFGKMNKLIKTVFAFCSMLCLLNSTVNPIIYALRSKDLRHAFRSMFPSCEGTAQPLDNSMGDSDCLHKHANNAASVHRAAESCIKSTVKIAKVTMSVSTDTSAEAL
Outline: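 Membranes from CHO cells expressing hCB1, spun at 100000g, in 50 mM Tris-HCl with 0.5% BSA, 5 mM MgCl2 and 2.5 mM EDTA, pH 7.4. Incubated with 0.5 nM [3H]CP-55,940 and compound at 1 nM–10 μM for 90 min at 30 °C. Filtered on GF/C and counted. Ki by Cheng–Prusoff, n = 4.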

[5] = molecular target: T3, Cannabinoid receptor 2 (Rattus norvegicus) (UniProt Q9QZN9); test: Displacement of [3H]CP-55,940 from Sprague-Dawley rat spleen CB2 receptor at 1 to 10000 nM by scintillation counting analysis
T3 sequence (whole entry): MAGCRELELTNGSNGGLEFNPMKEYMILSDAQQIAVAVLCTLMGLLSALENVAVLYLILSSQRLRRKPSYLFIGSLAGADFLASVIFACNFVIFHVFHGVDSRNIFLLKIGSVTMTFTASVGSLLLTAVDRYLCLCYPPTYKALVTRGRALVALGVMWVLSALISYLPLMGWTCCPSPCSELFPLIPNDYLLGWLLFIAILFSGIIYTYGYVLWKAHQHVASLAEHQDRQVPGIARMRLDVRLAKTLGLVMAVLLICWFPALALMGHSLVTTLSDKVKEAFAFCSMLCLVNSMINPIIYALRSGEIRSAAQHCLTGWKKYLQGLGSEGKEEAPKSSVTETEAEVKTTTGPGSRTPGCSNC
Outline: (§1)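 Male Sprague-Dawley rat spleen membranes, prepared by spinning at 2000g and then 40000g, in 50 mM Tris-HCl with 1 mM EDTA, 3 mM MgCl2 and 0.5% fatty-acid-free BSA, pH 7.4. Incubated with 0.5 nM [3H]CP-55,940, 80 μg protein/100 μL and test compound at 1 nM–10 μM. Filtered on GF/C. Ki by Cheng–Prusoff, n = 4.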

[6] = molecular target: Cannabinoid receptor 1 (Rattus norvegicus) (UniProt P20272); test: Displacement of [3H]CP-55,940 from Sprague-Dawley rat brain CB1 receptor at 1 to 10000 nM by scintillation counting analysis
Chain of Cannabinoid receptor 1 (Rattus norvegicus) (P20272 whole entry): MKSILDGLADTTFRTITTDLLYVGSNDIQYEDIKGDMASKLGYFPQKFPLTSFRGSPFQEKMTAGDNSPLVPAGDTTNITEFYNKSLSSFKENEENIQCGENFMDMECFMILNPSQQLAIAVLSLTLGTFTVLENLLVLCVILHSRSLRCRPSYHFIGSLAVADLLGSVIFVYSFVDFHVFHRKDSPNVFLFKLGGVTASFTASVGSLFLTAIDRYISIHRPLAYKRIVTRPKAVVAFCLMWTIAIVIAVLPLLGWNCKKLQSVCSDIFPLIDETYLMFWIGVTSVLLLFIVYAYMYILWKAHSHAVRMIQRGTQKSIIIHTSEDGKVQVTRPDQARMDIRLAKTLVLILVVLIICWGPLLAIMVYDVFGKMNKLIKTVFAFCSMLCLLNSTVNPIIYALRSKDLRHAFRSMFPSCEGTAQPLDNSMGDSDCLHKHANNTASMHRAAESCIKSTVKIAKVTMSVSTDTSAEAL
Outline: as §1, with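 “rat brain” for “rat spleen”, “with 1.0” for “with 0.5”, “[3H]CP-55,940, 40” for “[3H]CP-55,940, 80”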

Cannabinoid receptor 2 [7] = molecular target: T1, Cannabinoid receptor 2; test: Displacement of [3H]CP-55,940 from human recombinant CB2 receptor expressed in CHO cell membranes after 60 mins by scintillation counting analysis
Cannabinoid receptor 2 [8] = molecular target: T4, Cannabinoid receptor 2 (Rattus norvegicus, UniProt Q9QZN9); test: Displacement of [3H]CP-55,940 from Sprague-Dawley rat spleen CB2 receptor by scintillation counting analysis
T4 sequence (Q9QZN9 whole entry): T3 sequence (whole entry)
Outline: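 Male Sprague-Dawley rat spleen membranes, prepared by spinning at 2000g and then 40000g, in 50 mM Tris-HCl with 1 mM EDTA, 3 mM MgCl2 and 0.5% fatty-acid-free BSA, pH 7.4. Filtered on GF/C.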

Cannabinoid receptor 1 [9] = molecular target: T2, Cannabinoid receptor 1; test: Displacement of [3H]CP-55,940 from human recombinant CB1 receptor expressed in CHO cell membranes after 90 mins by scintillation counting analysis
Cannabinoid receptor 1 [10] = molecular target: Cannabinoid receptor 1 (Rattus norvegicus, UniProt P20272); test: Displacement of [3H]CP-55,940 from Sprague-Dawley rat brain CB1 receptor by scintillation counting analysis
Chain of Cannabinoid receptor 1 (Rattus norvegicus, UniProt P20272) (P20272 whole entry): as above
Outline: as §1, with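 “rat brain” for “rat spleen”, “with 1.0” for “with 0.5”, “[3H]CP-55,940, 40” for “[3H]CP-55,940, 80”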

Homo sapiens = species on record: Homo sapiens; test: Selectivity ratio of Ki for CB1 receptor (unknown origin) to Ki for CB2 receptor (unknown origin)

## C=CCn1cc(C(=O)NC2CCCCC2)c(=O)c2c(C)nn(C)c21
Cannabinoid receptor 2 [1]
  Emax: 58%
Cannabinoid receptor 2 [2]
  EC50: 0.587 µM
Cannabinoid receptor 2 [3]
  inhibition: 42%
Cannabinoid receptor 1 [4]
  inhibition: 34%
[5]
  inhibition: 46%
[6]
  inhibition: 27%
Cannabinoid receptor 2 [7]
  Ki: > 10 µM
Cannabinoid receptor 2 [8]
  Ki: > 10 µM
Cannabinoid receptor 1 [9]
  Ki: > 10 µM
Cannabinoid receptor 1 [10]
  Ki: > 10 µM

## Cc1nn(C)c2c1c(=O)c(C(=O)NC1CCCCC1)cn2CCCCC#N
Cannabinoid receptor 2 [3]
  inhibition: 11%
Cannabinoid receptor 1 [4]
  inhibition: 28%
[5]
  inhibition: 5%
[6]
  inhibition: 25%
Cannabinoid receptor 2 [7]
  Ki: > 10 µM
Cannabinoid receptor 2 [8]
  Ki: > 10 µM
Cannabinoid receptor 1 [9]
  Ki: > 10 µM
Cannabinoid receptor 1 [10]
  Ki: > 10 µM

## CCCCCn1cc(C(=O)Nc2ccc(OC)cc2)c(=O)c2c(C)nn(C)c21
Cannabinoid receptor 2 [3]
  inhibition: 33%
Cannabinoid receptor 1 [4]
  inhibition: 38%
[5]
  inhibition: 24%
[6]
  inhibition: 46%
Cannabinoid receptor 2 [7]
  Ki: > 10 µM
Cannabinoid receptor 2 [8]
  Ki: > 10 µM
Cannabinoid receptor 1 [9]
  Ki: > 10 µM
Cannabinoid receptor 1 [10]
  Ki: > 10 µM

## CCOCCn1cc(C(=O)NC2CCCCC2)c(=O)c2c(C)nn(C)c21
Cannabinoid receptor 2 [3]
  inhibition: 1%
Cannabinoid receptor 1 [4]
  inhibition: 14%
[5]
  inhibition: 1%
[6]
  inhibition: 10%
Cannabinoid receptor 2 [7]
  Ki: > 10 µM
Cannabinoid receptor 2 [8]
  Ki: > 10 µM
Cannabinoid receptor 1 [9]
  Ki: > 10 µM
Cannabinoid receptor 1 [10]
  Ki: > 10 µM

## CCCCCCC(C)(C)c1cc(OC)c([C@@H]2C=C(CO)[C@H]3C[C@@H]2C3(C)C)c(OC)c1
Homo sapiens
  Ratio Ki: 400

## CCCCCn1cc(C(=O)Nc2ccc(F)cc2)c(=O)c2c(C)nn(C)c21
Cannabinoid receptor 2 [3]
  inhibition: 37%
Cannabinoid receptor 1 [4]
  inhibition: 44%
[5]
  inhibition: 27%
[6]
  inhibition: 48%
Cannabinoid receptor 2 [7]
  Ki: > 10 µM
Cannabinoid receptor 2 [8]
  Ki: > 10 µM
Cannabinoid receptor 1 [9]
  Ki: > 10 µM
Cannabinoid receptor 1 [10]
  Ki: > 10 µM

## Cc1ccc(Cn2cc(C(=O)NC3CCCCC3)c(=O)c3c(C)nn(C)c32)cc1
Cannabinoid receptor 2 [3]
  inhibition: 33%
Cannabinoid receptor 1 [4]
  inhibition: 35%
[5]
  inhibition: 29%
[6]
  inhibition: 38%
Cannabinoid receptor 2 [7]
  Ki: > 10 µM
Cannabinoid receptor 2 [8]
  Ki: > 10 µM
Cannabinoid receptor 1 [9]
  Ki: > 10 µM
Cannabinoid receptor 1 [10]
  Ki: > 10 µM

## CCCCCn1cc(C(=O)NC2CCCCC2)c(=O)c2c(-c3ccccc3)nn(C)c21
Cannabinoid receptor 2 [3]
  inhibition: 1%
Cannabinoid receptor 1 [4]
  inhibition: 23%
[5]
  inhibition: 1%
[6]
  inhibition: 18%
Cannabinoid receptor 2 [7]
  Ki: > 10 µM
Cannabinoid receptor 2 [8]
  Ki: > 10 µM
Cannabinoid receptor 1 [9]
  Ki: > 10 µM
Cannabinoid receptor 1 [10]
  Ki: > 10 µM

## CCCCCn1cc(C(=O)NC2CCCCCC2)c(=O)c2c(-c3ccccc3)nn(C)c21
Cannabinoid receptor 2 [3]
  inhibition: 1%
Cannabinoid receptor 1 [4]
  inhibition: 1%
[5]
  inhibition: 1%
[6]
  inhibition: 1%
Cannabinoid receptor 2 [7]
  Ki: > 10 µM
Cannabinoid receptor 2 [8]
  Ki: > 10 µM
Cannabinoid receptor 1 [9]
  Ki: > 10 µM
Cannabinoid receptor 1 [10]
  Ki: > 10 µM

## Cc1nn(C)c2c1c(=O)c(C(=O)NC1CCCCC1)cn2CCN1CCOCC1
Cannabinoid receptor 2 [3]
  inhibition: 36%
Cannabinoid receptor 1 [4]
  inhibition: 16%
[5]
  inhibition: 32%
[6]
  inhibition: 13%
Cannabinoid receptor 2 [7]
  Ki: > 10 µM
Cannabinoid receptor 2 [8]
  Ki: > 10 µM
Cannabinoid receptor 1 [9]
  Ki: > 10 µM
Cannabinoid receptor 1 [10]
  Ki: > 10 µM
